Assay [1] relates to MOLT4 cells. Kind of assay: CellTiter-Glo proliferation assay, MOLT4. It counts as cell-based, Human. The note with it: for EC50: read-out: anti-proliferative EC50. In general terms: In ATP-based viability assays light output follows the ATP content of the culture.
For assay [2], the system named is BT-474 cells. Kind of assay: CellTiter-Glo proliferation assay, BT-474. It counts as cell-based, Human. The note with it: for EC50: Homo sapiens, BT-474, 72 h, read-out: anti-proliferative EC50.
For assay [3], the system named is SNU-449 cells. In words: CellTiter-Glo proliferation assay, SNU-449. The assay is classed as cell-based, Human. The note with it: for EC50: Homo sapiens, SNU-449, 72 h, read-out: anti-proliferative EC50.
Assay [4] concerns IL-6 stimulated MM.1S cells. Kind of assay: IL-6-induced MM.1S proliferation. The note with it: 500 nM and 1 μM, 5 nM IL-6, 3d. The assay is classed as cell-based, Human. A digest of the protocol: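 MM.1S cells at 10,000 cells/well were pre-treated for 5 h with test compound at 500 nM or 1 μM. Recombinant human IL-6 (5 nM) was then added. After 72 h, proliferation was read by CellTiter-Glo. Data are mean with standard deviation of three biological replicates.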

In assay [5] the target is T1, ERK5 (Homo sapiens, UniProt Q13164). Kind of assay: KdELECT biochemical binding assay. The note with it: for binding affinity for ERK5 (in words): Table S1. A digest of the protocol: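 Binding constants to ERK5 were determined in an outsourced KdELECT kinase binding assay from an 11-point dose–response curve.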
T1 sequence (Q13164 whole entry): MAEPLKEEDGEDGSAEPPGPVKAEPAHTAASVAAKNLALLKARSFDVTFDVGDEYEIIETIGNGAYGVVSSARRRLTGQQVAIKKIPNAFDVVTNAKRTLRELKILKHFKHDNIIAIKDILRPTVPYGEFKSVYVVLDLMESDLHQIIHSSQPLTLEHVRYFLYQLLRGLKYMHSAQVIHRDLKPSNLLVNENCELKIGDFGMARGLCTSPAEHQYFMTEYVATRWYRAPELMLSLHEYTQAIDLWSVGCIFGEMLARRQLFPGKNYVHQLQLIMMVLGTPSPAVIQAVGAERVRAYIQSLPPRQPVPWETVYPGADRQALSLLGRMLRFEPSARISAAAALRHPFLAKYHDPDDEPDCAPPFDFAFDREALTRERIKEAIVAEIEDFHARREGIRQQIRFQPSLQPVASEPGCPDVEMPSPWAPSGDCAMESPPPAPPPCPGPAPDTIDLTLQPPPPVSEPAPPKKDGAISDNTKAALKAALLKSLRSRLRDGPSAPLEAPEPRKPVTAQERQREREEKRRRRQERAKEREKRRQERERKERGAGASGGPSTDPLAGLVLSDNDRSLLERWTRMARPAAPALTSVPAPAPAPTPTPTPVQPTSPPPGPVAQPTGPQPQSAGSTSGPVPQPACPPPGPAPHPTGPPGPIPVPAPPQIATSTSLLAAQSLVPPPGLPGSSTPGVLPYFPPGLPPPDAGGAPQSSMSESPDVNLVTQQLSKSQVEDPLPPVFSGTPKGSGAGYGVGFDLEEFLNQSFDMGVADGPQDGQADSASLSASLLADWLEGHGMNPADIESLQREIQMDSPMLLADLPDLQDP
In assay [6] the test system is IL-6 secretion. In words: IL-6 ELISA, LPS-stimulated HUVECs. It counts as cell-based, Human. The note with it: LPS 10 μg/mL 6 hours. A digest of the protocol: (§1)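 HUVECs were seeded at 30,000–60,000 cells/well and pre-treated with test compound for 5 or 24 h. They were then stimulated with E. coli O111:B4 LPS at 10 μg/mL for 6 h. Secreted IL-6 or IL-8 in the supernatant was quantified by sandwich ELISA kits per the manufacturer. Statistics used two-way ANOVA with Bonferroni correction.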

Assay [7] has as its system IL-8 secretion. In words: IL-8 ELISA, LPS-stimulated HUVECs. It counts as cell-based, Human. The note with it: LPS 10 μg/mL 6 hours. In outline: as §1
Background: An ELISA detects its analyte on a solid surface through an enzyme-linked reagent.

Assay [8] addresses T1, ERK5. In words: ERK5 degradation in MOLT4 cells. The assay is classed as cell-based. The note with it: for DC50: read-out: DC50 of ERK5 degradation, 5-hour treatment.
Assay [9] concerns the target BRD4 (Homo sapiens, UniProt O60885). Kind of assay: BRD4 immunoblot in MOLT4 cells. The note with it: 5 hours. It counts as cell-based. A digest of the protocol: (§2)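 MOLT4 cells (RPMI, 10% heat-inactivated FBS, pen-strep, 37 °C, 5% CO2) were exposed to test compound at a range of concentrations for 5 h. Lysis was in M-PER with protease and phosphatase inhibitors, and lysates were BCA-normalised. Samples were run on 4–12% Bis-Tris gels and blotted to nitrocellulose. ERK5, BRD4, AURKA and actin antibodies were applied overnight at 4 °C. Detection was by IRDye secondaries. Blots are representative of 2–3 biological replicates.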
(Immunoblotting shows a protein as a band on a membrane.)

Assay [10] concerns the target T2, AURKA (Homo sapiens, UniProt O14965).
T2 sequence (O14965 1-403): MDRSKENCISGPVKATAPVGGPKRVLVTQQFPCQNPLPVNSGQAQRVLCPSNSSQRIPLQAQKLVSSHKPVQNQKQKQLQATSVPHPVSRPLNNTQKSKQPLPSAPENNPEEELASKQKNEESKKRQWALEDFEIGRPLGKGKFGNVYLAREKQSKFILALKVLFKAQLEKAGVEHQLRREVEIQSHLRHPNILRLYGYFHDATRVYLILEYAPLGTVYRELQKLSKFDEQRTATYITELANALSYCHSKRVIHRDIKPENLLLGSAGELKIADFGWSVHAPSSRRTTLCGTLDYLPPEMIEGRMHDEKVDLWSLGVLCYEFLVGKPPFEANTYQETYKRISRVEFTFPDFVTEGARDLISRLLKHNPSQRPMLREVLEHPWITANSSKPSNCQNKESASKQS
In words: AURKA immunoblot in MOLT4 cells. The assay is classed as cell-based. The note with it: 5 hours. In outline:
as §2

Assay [11] concerns MOLT4 cells. Kind of assay: global quantitative TMT MS proteomics in MOLT4 cells. The note with it: MOLT4, 250 nM, 5 hours. It counts as cell-based, Human. In outline: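 MOLT4 cells were treated for 5 h with test compound (250 nM, or 100 nM for one degrader) or DMSO (biological triplicate), then harvested by centrifugation. TMT-labelled tryptic peptides were analysed by LC-MS3 on an Orbitrap Fusion Lumos using a 190 min 6–27% acetonitrile gradient. Spectra were searched against Swissprot human. Proteins with ≥2 unique peptides were kept, and abundance relative to DMSO was computed by limma.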

Assay [12] deals with panel of 468 kinases. In words: scanMAX KINOMEscan selectivity panel. The note with it: 1 μM. It counts as binding.
For assay [13], the system named is ERK5. The note with it: read-out: reported IC50 for ERK5; ref Wang et al., 2018; cited from earlier work.
Assay [14] deals with BRD4 and other members of the BET family proteins. The note with it: ref Wang et al., 2018; cited from earlier work.

Structures are written as SMILES. Where two headings read alike, the source gives them in different places. Some results are limits rather than exact numbers.

As for `CCOc1cc(C(=O)N2CCC(N3CCN(C)CC3)CC2)ccc1Nc1ncc2c(n1)N(S(C)(=O)=O)c1ccccc1C(=O)N2C` [AX15836, reference compound], the EC50 (in general, the concentration at which the effect is half-maximal) in assay [1] (Homo sapiens, MOLT-4, 72 h) was over 10000 nM; in assay [2], over 20000 nM; in assay [3], over 20000 nM. For the same compound, the “effect on IL-6-induced proliferation” value in assay [4] is on record as “no effect”.
As for `CN1CCN(c2cnc3c(C4CCN(C(=O)c5ccc(OC(F)(F)F)cc5N)CC4)ncnc3c2)CC1` [BAY-885], in assay [5], the Kd (usually the equilibrium constant for the complex coming apart) was 1 nM. Moreover, the EC50 was over 10000 nM in assay [1] (Homo sapiens, MOLT-4, 72 h); over 20000 nM in assay [2]; over 20000 nM in assay [3]. The “effect on IL-6-induced proliferation” value in [4] is “no effect”. In addition, the “IL-6 secretion upon LPS stimulation” value in assay [6] (5-hour pre-treatment) and in assay [6] (24-hour pre-treatment) was “no effect” in each case. For the same compound, the “IL-8 secretion upon LPS stimulation” value in assay [7] (5-hour pre-treatment) and in assay [7] (24-hour pre-treatment) was “no effect” in each case.
For `Cc1ncsc1-c1ccc([C@H](C)NC(=O)[C@@H]2C[C@@H](O)CN2C(=O)[C@@H](NC(=O)CCCCCN2CCN(C(=O)c3ccc(Nc4ncc5c(n4)N(C4CCCC4)c4ccccc4C(=O)N5C)cc3)CC2)C(C)(C)C)cc1` [INY-05-091, (2S,4R)-1-((S)-2-(6-(4-(4-((11-cyclopentyl-5-methyl-6-oxo-6,11-dihydro-5H-benzo[e]pyrimido[5,4-b][1,4]diazepin-2-yl)amino)benzoyl)piperazin-1-yl)hexanamido)-3,3-dimethylbutanoyl)-4-hydroxy-N-((S)-1-(4-(4-methylthiazol-5-yl)phenyl)ethyl)pyrrolidine-2-carboxamide], the “binding affinity for ERK5 (in words)” value in assay [5] is listed as “high binding affinities”. For the same compound, the DC50 (usually the concentration at which degradation of the target reaches its halfway point) in [8] was 167 nM. The BRD4 protein levels result in [9] is listed as “potent BRD4 degradation”. For the same compound, the AURKA protein levels entry in [10] was “validated through immunoblot analysis”. In assay [11], the “AURKA protein abundance, proteomics” value is on record as “induced downregulation”; the “BRD3 and BRD4 protein abundance, proteomics” value was “additional downregulated targets”; the “ERK5 (MAPK7) protein abundance, proteomics” value is reported as “potent downregulation”. Also, the “anti-proliferative activity (in words)” value in [1] (MOLT4, 3 days) is on record as “potent anti-proliferative activities”.
`CCC(C)N1c2ccccc2C(=O)N(C)c2cnc(Nc3ccc(C(=O)N4CCN(CCCCCC(=O)N[C@H](C(=O)N5C[C@H](O)C[C@H]5C(=O)N[C@@H](C)c5ccc(-c6scnc6C)cc5)C(C)(C)C)CC4)cc3)nc21` (stereo partly drawn) [INY-05-128, (2S,4R)-1-((2S)-2-(6-(4-(4-((11-(sec-butyl)-5-methyl-6-oxo-6,11-dihydro-5H-benzo[e]pyrimido[5,4-b][1,4]diazepin-2-yl)amino)benzoyl)piperazin-1-yl)hexanamido)-3,3-dimethylbutanoyl)-4-hydroxy-N-((S)-1-(4-(4-methylthiazol-5-yl)phenyl)ethyl)pyrrolidine-2-carboxamide]: the “binding affinity for ERK5 (in words)” value in assay [5] is “high binding affinities”. Moreover, the DC50 in assay [8] worked out at 281 nM. Also, the BRD4 protein levels entry in [9] is on record as “no effect”. For the same compound, the AURKA protein levels entry in [10] is given as “validated through immunoblot analysis”. In assay [11], the “AURKA protein abundance, proteomics” value is “induced downregulation” and the “ERK5 (MAPK7) protein abundance, proteomics” value is recorded as “potent downregulation”. The EC50 in [1] (Homo sapiens, MOLT-4, 72 h) is 1100 nM.
For the compound `CN1CCN(c2ccc3c(C4CCN(C(=O)c5ccc(OC(F)(F)F)cc5N)CC4)ncnc3c2)CC1` [INY-06-086, (2-amino-4-(trifluoromethoxy)phenyl)(4-(7-(4-methylpiperazin-1-yl)quinazolin-4-yl)piperidin-1-yl)methanone], the “binding affinity for ERK5 (in words)” value in assay [5] is reported as “high binding affinity”. For the same compound, the “biochemical selectivity profile across the kinome” value in assay [12] (468 kinases) is “similarly selective for ERK5 as BAY-885”. Moreover, the EC50 in [2] and in [3] was over 20000 nM throughout.
Take `Cc1ncsc1-c1ccc([C@H](C)NC(=O)[C@H]2C[C@H](O)CN2C(=O)[C@@H](NC(=O)CCCCCN2CCN(c3ccc4c(C5CCN(C(=O)c6ccc(OC(F)(F)F)cc6N)CC5)ncnc4c3)CC2)C(C)(C)C)cc1` [INY-06-089, (2R,4S)-1-((S)-2-(6-(4-(4-(1-(2-amino-4-(trifluoromethoxy)benzoyl)piperidin-4-yl)quinazolin-7-yl)piperazin-1-yl)hexanamido)-3,3-dimethylbutanoyl)-4-hydroxy-N-((S)-1-(4-(4-methylthiazol-5-yl)phenyl)ethyl)pyrrolidine-2-carboxamide]: in [12], the potential off-target kinases result is “also inhibits the same kinases”. In [8] (5 hours, concentrations up to 5 μM), the ERK5 downregulation result is listed as “unable to induce ERK5 downregulation”. Besides, the concentration giving a half-maximal response (EC50) in assay [2] and in assay [3] was over 20000 nM throughout. The “IL-6 secretion upon LPS stimulation” value in assay [6] (5-hour pre-treatment) is given as “no effect”. For the same compound, in assay [7] (5-hour pre-treatment), the “IL-8 secretion upon LPS stimulation” value is recorded as “no effect”.
For the compound `CCC(C)N1c2ccccc2C(=O)N(C)c2cnc(Nc3ccc(C(=O)N4CCC(N5CCN(C)CC5)CC4)cc3OC)nc21` (centres unmarked) [JWG-071], the EC50 in assay [1] (MOLT4, 3 days) came to 2400 nM. Moreover, the IC50 (as a rule, the point on the concentration scale where inhibition reaches its midpoint) in assay [13] was 88 nM. Besides, the “binding to off-target BET family proteins” value in assay [14] is given as “significantly reduced affinity”.
As to `CCOc1cc(N2CCC(O)CC2)ccc1Nc1ncc2c(n1)N(C)c1ccccc1C(=O)N2C` [XMD8-92], the results for the “IL-6 secretion upon LPS stimulation” value in [6] (5-hour pre-treatment) and in assay [6] (24-hour pre-treatment) were “reduced” and “significantly reduced”, respectively. The “IL-8 secretion upon LPS stimulation” value in assay [7] (5-hour pre-treatment) is listed as “reduced”; in assay [7] (24-hour pre-treatment) it was “significantly reduced”.
In the case of `CCOc1cc(C(=O)N2CCC(N3CCN(C)CC3)CC2)ccc1Nc1ncc2c(n1)N(C1CCCC1)c1ccccc1C(=O)N2C` [XMD17-109], the “anti-proliferative activity (in words)” value in assay [1] (MOLT4, 3 days) was “potent anti-proliferative activities”. The “anti-proliferative effect (in words)” value in assay [2] (BT-474, 3d treatment) is “the only compound to display anti-proliferative effects”; in [3] (SNU-449, 3d treatment) it was “the only compound to display anti-proliferative effects”. Moreover, the “IL-6 secretion upon LPS stimulation” value in assay [6] (5-hour pre-treatment) was “reduced”; in assay [6] (24-hour pre-treatment), “significantly reduced”. For the same compound, the “IL-8 secretion upon LPS stimulation” value is reported as “reduced” in [7] (5-hour pre-treatment) and “significantly reduced” in assay [7] (24-hour pre-treatment). Further, in assay [14], the “binding to off-target BET family proteins” value is “binds to and inhibits BRD4 and other members of the BET family proteins”.

The values are drawn from publication PMC9675722 (Cell chemical biology, 2022).
